Data: article PMC5816172 (Proceedings of the National Academy of Sciences of the …, 2018)
Where two headings read alike, the source gives them in different places.

Experiments:
[1] = test system: NLRP3 inflammasome; assay: NLRP3 inflammasome stimulation of J774A.1 macrophages; type: cell-based, mouse
[2] = test system: NLRP3 inflammasome; assay: NLRP3 inflammasome stimulation of human monocyte-derived macrophages; type: cell-based; conditions: Macrophage
[3] = test system: caspase-1; assay: Caspase-1 activity assay in J774A.1 cell lysates; type: cell-based, mouse; conditions: J774A.1, LPS/NIG, 50 µM, P = 0.003
[4] = test system: J774A.1 cells; assay: LDH release from J774A.1 cells; type: cell-based, mouse; conditions: J774A.1, LPS/ATP, P < 0.05
Outline: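 J774A.1 cells were stimulated with LPS plus ATP in the presence of increasing concentrations of test compound. LDH release was measured and reported as mean ± SEM. Data are representative of three independent experiments.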

[5] = test system: mRNA levels of nlrp3, asc, caspase1, il1b, and il18; assay: Real-time PCR of inflammasome genes in J774A.1 cells; type: cell-based, mouse; conditions: J774A.1, LPS/ATP, 100 to 0.1 µM
[6] = test system: NLRP3 inflammasome; assay: Noncanonical NLRP3 inflammasome activation in THP-1 cells; type: cell-based; conditions: Homo sapiens, THP-1, read-out: maximal inhibition of IL-1β release
Outline: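 Wild-type and nlrp3-deficient human THP-1 cells were primed with the […] agonist Pam3CSK4, then transfected with LPS in the presence of test compound. IL-1β release was measured.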

[7] = test system: Src; assay: Phosphoarray assay in HMDM; type: cell-based, human; conditions: LPS/nigericin, 10 µM, one donor
[8] = test system: Fyn; assay: Phosphoarray assay in HMDM; type: cell-based, human; conditions: LPS/nigericin, 10 µM, one donor
[9] = test system: Hck; assay: Phosphoarray assay in HMDM; type: cell-based, human; conditions: LPS/nigericin, 10 µM, one donor
[10] = test system: STAT3; assay: Phosphoarray assay in HMDM; type: cell-based, human; conditions: LPS/nigericin, 10 µM, one donor
[11] = molecular target: T1, NLRP3-ASC (Mus musculus, UniProt Q8R4B8); assay: Immunoprecipitation of NLRP3-ASC association in J774A.1 cells; type: cell-based; conditions: J774A.1, LPS and nigericin
[12] = molecular target: Human recombinant NLRP3 (Homo sapiens, UniProt Q96P20); assay: NLRP3 ATPase activity; type: biochemical; conditions: cell-free, 1 and 10 µM
Outline: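 Cell-free ATPase activity of recombinant NLRP3 was measured with test compound (n = 3). Bay11-7082 and 3,4-methylenedioxy-β-nitrostyrene served as positive-control NLRP3 inhibitors (n = 2 each).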

[13] = molecular target: T1, NLRP3-ASC; assay: Immunofluorescence and FRET analysis of NLRP3-ASC in J774A.1 cells; type: cell-based; conditions: J774A.1, LPS and nigericin, 10 µM
Outline: (§1)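 J774A.1 cells stimulated with LPS plus nigericin with test compound at 10 µM. After PBS wash: fixed and permeabilised in 70–30 acetone–methanol, blocked 1 h in 10% normal donkey serum. […] Then Alexa555/Alexa488 secondaries 1 h at room temperature, DAPI nuclei. FRET = Transfer − (Fd/D) − (Fa/Aa). Three independent experiments.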

[14] = molecular target: NLRP3-caspase-1 (Mus musculus, UniProt Q8R4B8); assay: FRET analysis of NLRP3-caspase-1 in J774A.1 cells; type: cell-based; conditions: J774A.1, LPS and nigericin, 10 µM
Outline: as §1

[15] = molecular target: P2X7R (Homo sapiens, UniProt Q99572); assay: Whole-cell patch-clamp recordings on LPS-primed U937 cells; type: cell-based; conditions: 100 µM BzATP, OLT1177 0.1 nM and 100 µM
Outline: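 U937 cells on poly-L-lysine-coated dishes were primed with 1 μg/mL E. coli LPS for 5 h. Whole-cell patch clamp at room temperature, holding −60 mV. BzATP was diluted from a 100-mM stock to 100 µM in bath solution and applied by pressure microperfusion. Test compound (0.1 nM, 100 µM) was given in parallel cultures. ΔI compared by Wilcoxon signed-rank, shown as median with 25th–75th percentiles.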

[16] = test system: NLRC4 inflammasome; assay: NLRC4 inflammasome activation in J774A.1 cells; type: cell-based, mouse; conditions: J774A.1, LPS and flagellin
Outline: (§2)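 J774A.1 murine macrophages primed with LPS, then stimulated with the dsDNA analog Poly(dA:dT) for AIM2 or with flagellin for NLRC4, in the presence of test compound. Secreted mature IL-1β and TNFα were measured in supernatants. Data are mean ± SEM from three independent experiments.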

[17] = test system: AIM2 inflammasome; assay: AIM2 inflammasome activation in J774A.1 cells; type: cell-based, mouse; conditions: J774A.1, LPS and Poly(dA:dT)
Outline: as §2

[18] = test system: NLRP3 inflammasome; assay: IL-1β release from freshly obtained human blood neutrophils; type: cell-based; conditions: primary human neutrophils
Outline: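 Freshly obtained human blood neutrophils were stimulated with LPS and ATP with test compound at 0.1, 1 and 10 µM. Supernatant IL-1β was measured by ELISA, and mature 17 kDa IL-1β by Western blot. IL-1β precursor was measured in the cell lysates. Data are mean ± SEM of cells from three healthy donors.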

[19] = test system: caspase-1; assay: Caspase-1 activity in human neutrophils; type: cell-based; conditions: LPS/ATP, 50 and 10 µM
Outline: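 Primary blood neutrophils from three healthy donors were stimulated with LPS and ATP in the presence of test compound. Caspase-1 activity was then measured. Data are mean ± SEM across donors.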

[20] = test system: il1b, caspase1, and nlrp3 mRNA levels; assay: Real-time PCR in human neutrophils; type: cell-based; conditions: LPS/ATP
Outline: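 Human neutrophils from four healthy donors were stimulated with LPS and ATP in the presence of test compound. Levels of il1b, caspase1 and nlrp3 mRNA are expressed as fold change, mean ± SEM.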

[21] = test system: mice challenged with LPS-induced systemic inflammation; assay: In vivo LPS challenge; set-up: species or system mouse
Outline: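 Male C57BL/6J mice (22–26 g) received 200 mg/kg in 200 µL saline i.p. every 12 h × 5, or saline alone. One hour after the last dose: LPS (E. coli 055:B5) 5 mg/kg i.p., killed 2 h later. Peritoneal lavage with 10 mL cold PBS, spun 1,000 × g, 5 min. Spleen, lung, liver and quadriceps homogenates spun 13,000 × g, 20 min, 4 °C; cytokines normalised to total protein. n = 7–8 per group.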

[22] = test system: muscle metabolism; assay: Metabolomics analysis of quadriceps muscle after in vivo LPS challenge; set-up: species or system mouse; conditions: mice, muscle 2 h after LPS, vs vehicle
Outline: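 Mice were treated with test compound or vehicle and challenged with LPS i.p. Muscle was excised 2 h after LPS for metabolomic profiling of glutathione species, adenylates and TCA intermediates. Results are in arbitrary units, mean ± SEM, n = 3 mice per group.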

[23] = 200 mg/kg i.p. every 12 h for five doses, 2 h after i.p. LPS 5 mg/kg
[24] = 200 mg/kg i.p. x5, 2 h after LPS, organ homogenates

T1 sequence (Q8R4B8 whole entry): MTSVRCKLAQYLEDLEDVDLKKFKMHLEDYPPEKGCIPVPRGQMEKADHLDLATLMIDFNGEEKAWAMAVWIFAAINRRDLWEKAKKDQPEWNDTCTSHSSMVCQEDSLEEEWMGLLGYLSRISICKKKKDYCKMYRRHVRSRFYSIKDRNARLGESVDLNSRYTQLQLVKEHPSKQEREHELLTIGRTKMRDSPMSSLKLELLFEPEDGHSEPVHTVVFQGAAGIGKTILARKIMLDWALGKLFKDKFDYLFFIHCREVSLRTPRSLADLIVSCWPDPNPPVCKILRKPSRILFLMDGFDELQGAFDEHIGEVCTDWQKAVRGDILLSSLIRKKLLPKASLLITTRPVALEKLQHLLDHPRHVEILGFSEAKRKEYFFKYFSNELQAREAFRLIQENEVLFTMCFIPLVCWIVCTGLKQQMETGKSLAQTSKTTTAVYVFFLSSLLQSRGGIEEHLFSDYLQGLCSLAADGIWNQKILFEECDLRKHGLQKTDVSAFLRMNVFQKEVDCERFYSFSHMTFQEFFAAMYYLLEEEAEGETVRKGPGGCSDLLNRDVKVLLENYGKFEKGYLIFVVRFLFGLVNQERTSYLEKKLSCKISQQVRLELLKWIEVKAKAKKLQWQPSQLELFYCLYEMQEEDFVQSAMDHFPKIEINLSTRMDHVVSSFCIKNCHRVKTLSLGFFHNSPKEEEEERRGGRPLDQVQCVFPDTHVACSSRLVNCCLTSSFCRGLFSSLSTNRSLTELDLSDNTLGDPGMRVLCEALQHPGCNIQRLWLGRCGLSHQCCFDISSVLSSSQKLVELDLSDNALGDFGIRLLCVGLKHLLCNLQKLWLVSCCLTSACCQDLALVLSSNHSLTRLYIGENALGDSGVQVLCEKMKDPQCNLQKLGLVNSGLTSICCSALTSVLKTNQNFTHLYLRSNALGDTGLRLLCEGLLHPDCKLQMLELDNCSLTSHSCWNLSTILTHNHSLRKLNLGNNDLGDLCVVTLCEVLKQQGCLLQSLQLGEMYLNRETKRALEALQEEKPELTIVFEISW
Sequence of NLRP3-caspase-1 (Q8R4B8 whole entry): as above
Sequence of P2X7R (Q99572 whole entry, the tested form may be a part): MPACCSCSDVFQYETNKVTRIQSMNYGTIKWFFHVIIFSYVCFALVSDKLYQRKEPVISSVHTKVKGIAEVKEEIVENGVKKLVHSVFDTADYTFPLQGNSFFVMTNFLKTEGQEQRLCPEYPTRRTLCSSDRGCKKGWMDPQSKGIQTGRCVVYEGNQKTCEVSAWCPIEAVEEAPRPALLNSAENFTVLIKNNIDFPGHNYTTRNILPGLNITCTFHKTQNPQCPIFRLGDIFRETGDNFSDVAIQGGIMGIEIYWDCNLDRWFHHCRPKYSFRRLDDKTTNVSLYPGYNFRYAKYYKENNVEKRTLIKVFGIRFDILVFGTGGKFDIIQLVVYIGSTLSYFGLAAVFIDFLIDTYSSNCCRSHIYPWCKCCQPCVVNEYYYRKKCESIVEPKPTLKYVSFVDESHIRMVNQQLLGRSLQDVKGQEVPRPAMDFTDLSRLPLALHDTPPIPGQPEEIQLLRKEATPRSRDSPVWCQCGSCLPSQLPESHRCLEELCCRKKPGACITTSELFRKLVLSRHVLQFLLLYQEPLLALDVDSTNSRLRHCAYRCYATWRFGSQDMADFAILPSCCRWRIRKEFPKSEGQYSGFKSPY
Sequence of Human recombinant NLRP3 (Q96P20 whole entry): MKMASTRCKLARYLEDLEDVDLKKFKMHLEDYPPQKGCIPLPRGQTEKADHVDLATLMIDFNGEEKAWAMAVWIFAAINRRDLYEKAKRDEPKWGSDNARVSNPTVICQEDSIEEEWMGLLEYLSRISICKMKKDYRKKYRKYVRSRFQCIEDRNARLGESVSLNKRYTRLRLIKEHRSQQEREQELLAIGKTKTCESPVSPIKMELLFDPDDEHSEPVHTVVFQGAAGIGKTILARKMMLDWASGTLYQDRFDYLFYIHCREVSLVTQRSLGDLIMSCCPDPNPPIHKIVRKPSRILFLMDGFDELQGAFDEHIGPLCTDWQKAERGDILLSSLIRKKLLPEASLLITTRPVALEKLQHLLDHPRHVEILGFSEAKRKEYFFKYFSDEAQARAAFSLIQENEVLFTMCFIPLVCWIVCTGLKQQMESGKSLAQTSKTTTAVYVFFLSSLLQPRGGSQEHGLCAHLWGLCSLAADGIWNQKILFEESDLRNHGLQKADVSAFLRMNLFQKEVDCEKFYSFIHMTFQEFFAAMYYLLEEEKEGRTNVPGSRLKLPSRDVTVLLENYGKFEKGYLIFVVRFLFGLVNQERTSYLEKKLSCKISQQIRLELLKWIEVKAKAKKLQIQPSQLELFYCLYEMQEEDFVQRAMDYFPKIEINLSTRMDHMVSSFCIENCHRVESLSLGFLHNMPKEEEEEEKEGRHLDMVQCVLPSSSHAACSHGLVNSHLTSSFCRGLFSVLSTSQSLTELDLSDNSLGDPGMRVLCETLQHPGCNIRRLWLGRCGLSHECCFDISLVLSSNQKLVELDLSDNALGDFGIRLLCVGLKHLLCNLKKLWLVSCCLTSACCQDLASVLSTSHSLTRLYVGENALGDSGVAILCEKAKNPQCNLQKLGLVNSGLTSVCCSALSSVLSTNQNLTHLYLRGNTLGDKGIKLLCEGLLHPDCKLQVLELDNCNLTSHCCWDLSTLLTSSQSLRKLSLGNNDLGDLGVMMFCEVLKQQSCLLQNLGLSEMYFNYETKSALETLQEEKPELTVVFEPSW

Structure (SMILES): CS(=O)(=O)CCC#N [OLT1177]
- release of IL-1β ([1]; J774A.1 (Fig. S7B), LPS/nigericin, OLT1177 in combination with ACHP): to the levels of unstimulated cells
- reduction of IL-1β secretion, OLT1177 compared with MCC950 ([1]; J774A.1, LPS and ATP, 10 to 0.01 µM): comparable
- IL-1β release ([1]; J774A.1, LPS and nigericin): inhibited
- TNFα levels ([1]; J774A.1, LPS and nigericin): without affecting
- TNFα levels in supernatants ([1]; J774A.1, LPS/ATP): no effect
- intracellular level of the IL-1β and caspase-1 precursors ([1]; J774A.1, LPS/ATP): no changes
- reduction of IL-1β secretion ([1]; J774A.1, LPS/ATP, nanomolar concentrations of OLT1177): 50%
- concentration that significantly reduced IL-1β release ([1]; in vitro, across cell types): ≤ 1 µM
- inhibition at 1 µM ([2]; read-out: maximal inhibition of IL-1β secretion): 60%
- inhibition at 1 µM ([2]; read-out: maximal inhibition of IL-18 secretion): 70%
- reduction of activated caspase-1 in cell lysates [3]: 35%
- release of LDH (cell death) [4]: significantly reduced
- mRNA levels of nlrp3, asc, caspase1, il1b, and il18 [5]: no effect
- inhibition at 10 µM [6]: 70%
- reduction in Src activation (phosphorylation) [7]: 26%
- reduction in Fyn phosphorylation [8]: 35%
- reduction in Hck phosphorylation [9]: 43%
- reduction in STAT3 phosphorylation [10]: 33%
- NLRP3-mediated ASC recruitment (immunoprecipitation) [11]: reduction
- ATPase activity of recombinant NLRP3 [12]: inhibited
- ASC speck structures (immunofluorescence) [13]: reduction
- NLRP3-ASC association (FRET intensity) [13]: significant lower
- NLRP3 and caspase-1 association (FRET) [14]: reduced
- BzATP-induced ion current change (P2X7R activation) [15]: not affected
- release of IL-1β and TNFα following NLRC4 inflammasome activation [16]: no effect
- release of IL-1β and TNFα following AIM2 inflammasome activation [17]: no effect
- total intracellular pool of the IL-1β precursor ([18]; LPS/ATP): without affecting
- release of IL-1β ([18]; LPS/ATP, 0.1, 1, and 10 µM): prevented
- caspase-1 activity [19]: reduced
- il1b, caspase1, and nlrp3 mRNA levels [20]: without affecting
- reduction of peritoneal fluid CXCL1 [21, 23]: 30%
- reduction of peritoneal fluid IL-6 [21, 23]: 44%
- reduction of peritoneal fluid myeloperoxidase (MPO) [21, 23]: 80%
- TNFα content in lung, liver, spleen, and skeletal muscle [21, 24]: no significant changes
- total IL-1β content in lung, liver, spleen, and skeletal muscle [21, 24]: significantly decreased
- muscle ATP [22]: higher levels
